Compound activity as filed in PubChem BioAssay.
Hits are enriched below; roughly 4.7% of the tested compounds scored in any of these assays.
VIM-2 inhibitor: VIM-2 metallo-beta-lactamase inhibitors, primary screen, biochemical, epi-absorbance readout, Pseudomonas aeruginosa enzyme; 290,000 compounds, 0.89% hits; AID 1527, 2009; inhibition, % at 5.6 µM; purified VIM-2, nitrocefin hydrolysis, epi-absorbance fluorescence;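 active = inhibition above the mean of all tested compounds plus 3 SD, cutoff set per screening run, cut at about 7.5% in these data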;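 also: red hydrolysis product quenches plate fluorescence so inhibitors raise well fluorescence; 0% = enzyme with DMSO and 100% = DMSO without enzyme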
697 NFkB inh: inhibitors of PMA/ionomycin-induced NF-kB reporter, 697 cells, primary screen, B-cell NF-kB inhibitor project, cell-based, luminescence, uHTS. 697 B-cell NF-kB luciferase reporter, 16 h. inhibition, % at 4 µM. 330,000 compounds, 0.33% hits. AID 435022, 2010; in the data active = inhibition above about 35%
IMP-1 inh: IMP-1 metallo-beta-lactamase inhibitors, primary screen, biochemical, epi-absorbance readout, Pseudomonas aeruginosa enzyme. metallo-beta-lactamase IMP-1 (Pseudomonas aeruginosa). purified IMP-1, nitrocefin hydrolysis, epi-absorbance fluorescence. inhibition, % at 5.6 µM. 290,000 compounds, 0.45% hits. AID 1556, 2009;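 active = inhibition above the mean plus 3 SD of all compounds in the same screening run, cut at about 4.5% in these data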;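 also: 0% = IMP-1 with DMSO and 100% = DMSO wells lacking enzyme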
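System: purified IMP-1; amount: IMP-1 0.2 nM before substrate addition; compound: single dose, 5.6 µM; times: 25 °C, 15 min preincubation, 25 min reaction; signal: Epi-absorbance via hydrolysed-nitrocefin quenching of white-plate fluorescence, 480/530 nm, EDTA stop; benchmarks: DMSO with and without IMP-1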
Jurkat NFkB inh: inhibitors of induced NF-kB luciferase reporter, primary screen, TCR NF-kB activation inhibitor project, cell-based, luminescence, uHTS; AID 435003, 2010; inhibition, % at 4 µM; 330,000 compounds, 0.53% hits; Jurkat, PMA/ionomycin-induced NF-kB luciferase reporter; in the data active = inhibition above about 50%
Mdm2 MdmX PPI: inhibitors of human Mdm2-MdmX association, primary screen, cell-based, luminescence, split luciferase, SaOS-2, uHTS; Protein Mdm4 (Homo sapiens) + E3 ubiquitin-protein ligase Mdm2 (Homo sapiens), …; SaOS-2 split-luciferase Mdm2/MdmX complementation; inhibition, % at 8 µM; 330,000 compounds, 3% hits;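 active = inhibition of at least 50% at 8 µM in the primary screen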
Target sequence (O15151 whole entry, looked up): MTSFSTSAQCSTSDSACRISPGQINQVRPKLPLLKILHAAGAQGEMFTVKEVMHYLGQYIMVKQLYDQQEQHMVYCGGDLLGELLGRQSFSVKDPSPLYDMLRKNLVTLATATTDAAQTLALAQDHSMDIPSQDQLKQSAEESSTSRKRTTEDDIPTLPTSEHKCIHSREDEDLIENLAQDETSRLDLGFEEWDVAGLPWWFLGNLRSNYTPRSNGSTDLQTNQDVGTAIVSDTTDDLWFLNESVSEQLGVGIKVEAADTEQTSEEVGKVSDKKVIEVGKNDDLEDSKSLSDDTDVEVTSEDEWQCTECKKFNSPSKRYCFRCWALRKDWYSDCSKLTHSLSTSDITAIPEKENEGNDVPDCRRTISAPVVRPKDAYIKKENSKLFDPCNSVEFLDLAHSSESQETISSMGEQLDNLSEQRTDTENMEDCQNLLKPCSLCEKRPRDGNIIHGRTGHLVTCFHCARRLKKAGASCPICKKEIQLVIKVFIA
Target sequence (Q00987 whole entry, looked up): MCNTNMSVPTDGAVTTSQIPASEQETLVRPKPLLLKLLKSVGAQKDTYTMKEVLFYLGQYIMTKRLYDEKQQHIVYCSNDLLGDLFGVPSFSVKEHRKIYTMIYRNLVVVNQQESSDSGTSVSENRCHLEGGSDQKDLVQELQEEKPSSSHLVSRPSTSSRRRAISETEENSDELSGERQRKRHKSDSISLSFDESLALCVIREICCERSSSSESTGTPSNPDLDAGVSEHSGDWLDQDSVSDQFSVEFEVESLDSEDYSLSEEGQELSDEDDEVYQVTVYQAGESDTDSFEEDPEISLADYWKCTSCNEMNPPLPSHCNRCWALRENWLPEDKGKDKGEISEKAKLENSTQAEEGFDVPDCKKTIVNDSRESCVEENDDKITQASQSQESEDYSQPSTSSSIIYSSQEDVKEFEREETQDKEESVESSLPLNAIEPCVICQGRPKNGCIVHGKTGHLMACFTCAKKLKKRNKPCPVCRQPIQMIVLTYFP
aSyn UTR inh: MLPCN primary screen, SNCA 5' untranslated region | alpha-synuclein 5'UTR reporter, inhibitor activity | inhibition, % (tested at 7.5 µM) | 300,000 compounds, 0.82% hits | AID 1813, 2009; in the data active = inhibition above about 60%;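 also: H4 neuroglioblastoma cells stably carrying SNCA 5'UTR luciferase fusion; 0% = DMSO wells and 100% = positive control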
Jurkat NFkB conf: PMA/ionomycin-induced NF-kB reporter inhibitors, Jurkat retest, confirmation, T-cell NF-kB inhibitor project, cell-based, luminescence, single concentration | AID 435020, 2010 | shares compounds with Jurkat NFkB inh | Jurkat NF-kB luciferase, 16 h | 2,700 compounds, 27% hits | inhibition, % at 4 µM;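 active = inhibition reaching about 45% at 4 µM in either replicate, limit read from the data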;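 also: plate controls were PMA/ionomycin stimulated DMSO wells for no effect and unstimulated DMSO wells for full effect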
Mdm2-MdmX conf: Mdm2-MdmX complex disruptors, retested hits, confirmation, luminescence, single concentration; shares compounds with Mdm2 MdmX PPI; Mdm2-MdmX binding, luminescent assay; inhibition, % at 8 µM; 10,000 compounds, 55% hits; AID 489028, 2010; in the data active = inhibition above about 40%
FLuc counter: full-length luciferase signal inhibition, confirmation, counter-screen for Mdm2/MdmX interaction inhibitor project, cell-based, single concentration, SaOS-2. shares compounds with Mdm2 MdmX PPI. SaOS-2 full-length luciferase counterscreen, luminescence. inhibition, % at 8 µM. 6,200 compounds, 77% hits. AID 504607, 2011;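 active = mean inhibition at 8 µM reaching about 37%, which flags the compound as non-specific, limit read from the data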;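 also: p53-null SaOS-2 cells with luciferase driven by a doxycycline-inducible promoter; compound on cells about two nights before reading with doxycycline added after day one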
Numbers without * were called inactive; nt = no result given.

SMILES	VIM-2 inhibitor	697 NFkB inh	IMP-1 inh	Jurkat NFkB inh	Mdm2 MdmX PPI	aSyn UTR inh	Jurkat NFkB conf	Mdm2-MdmX conf	FLuc counter
C/C(=N\NC(=O)c1ccncc1)c1ccc(NC(=O)c2ccc(Cl)cc2)cc1	-2	-165	-2	-152	21	-116	-92	nt	nt
O=C(CCCN1C(=O)/C(=C\c2cccs2)SC1=S)Nc1cccc(C(=O)O)c1	-3	8	-4	11	-4	-22	nt	nt	nt
Cc1noc(C)c1COc1cccc(C(=O)OCC(=O)N2CC(=O)Nc3ccccc32)c1	-5	6	-4	58*	50*	65*	48	67*	59*
Cc1nc(Sc2nnnn2C)c2c3c(sc2n1)CCC3	2	-173	-2	64*	97*	nt	53*	93*	63*
CC(C)Cc1ccc(/C=C/C(=O)NC2CC2)cc1	1	-82	-4	-71	-105	-108	nt	nt	nt
Cc1cccc(N2CCN(C(=O)c3ccc(CS(=O)(=O)c4ccccc4C)o3)CC2C)c1 (configuration not stated)	-2	9	-6	65*	65*	97*	52*	52*	82*
CCOc1ccc(N2CC(C(=O)Nc3ccccc3N3CCCC3)CC2=O)cc1 (configuration not stated)	-1	-2	-3	3	-6	-1	nt	nt	nt
Cc1cccn2c(=O)c3cc(C(=O)NCc4ccco4)c(=N)n(CCc4ccccc4)c3nc12	1	-24	-1	-1	11	nt	nt	nt	nt
O=C1C=C(c2ccc3cc[nH]c3c2)C[C@@H](c2ccc3c(c2)OCO3)C1	nt	-24	nt	53*	57*	nt	19	57*	53*
c1ccc(-c2noc(-c3ccc4ccccc4c3)n2)nc1	-1	12	0	54*	80*	113*	77*	83*	27
COc1ccc2ccc(Oc3ncccn3)cc2c1	-1	-20	-1	-12	19	-37	nt	nt	nt
NC(N)=NN=C1CCCCCCCCCCC1	-2	-44	-3	69*	60*	26	24	43*	58*
Cc1cc(-c2ccc(C)c(S(=O)(=O)N3CCN(c4ccccn4)CC3)c2)on1	-1	-16	-3	22	13	2	nt	nt	nt
CCOC(=O)Nc1nc(-c2ccccc2)c(C(=O)c2ccc(Cl)cc2)s1	-2	8	-2	54*	66*	114*	55*	60*	106*
C[C@]12CCC3C(CC[C@H]4CCCC[C@]34C)C1CC[C@@]2(O)CNCCO (some centres not stated)	-3	7	-2	56*	98*	-2	17	79*	42*
O=C(Sc1cccc2cccnc12)c1ccc(F)cc1	-6	-151	-3	101*	93*	nt	60*	95*	15
Cc1cc(C)cc(NC2=NC3(CCCCC3)N=C(N)N2)c1	-4	-2	-5	66*	59*	-54	12	53*	73*
Cc1sc2ncnc(NCC(O)c3ccc([N+](=O)[O-])cc3)c2c1C (configuration not stated)	2	9	-2	47	7	1	nt	nt	nt
Cc1ccc(/C=N/NC(=O)c2ccc3ccccc3c2)s1	-1	-40	-3	52*	56*	-132	34	68*	73*
CCCCCN1C=CC(=C2C(=O)c3ccccc3C2=O)C=C1	-1	-18	-1	60*	78*	113*	40	83*	21
Cc1cc2cc(C)c3nnc(SCC(=O)N4CCc5ccccc54)n3c2cc1C	2	nt	-1	nt	nt	nt	nt	nt	nt
O=C(CSc1ncnc2ccccc12)c1cccs1	3	-70	-3	-157	-129	-137	-62	nt	nt
Cc1nn(-c2nc3ccccc3s2)c(N)c1-c1ccccc1	-3	-232	1	-165	-378	-224	-118	nt	nt
O=C(Nc1ccc(Oc2ccccc2)nc1)C1CCCCN1Cc1ccco1 (configuration not stated)	-2	-65	-1	53*	65*	-49	5	76*	68*
CC[n+]1c(/C=C/c2c[nH]c3ccccc23)ccc2cc(C)ccc21	6	-59	-1	93*	72*	nt	30	56*	73*
SMILES	VIM-2 inhibitor	697 NFkB inh	IMP-1 inh	Jurkat NFkB inh	Mdm2 MdmX PPI	aSyn UTR inh	Jurkat NFkB conf	Mdm2-MdmX conf	FLuc counter
COc1cc(NC(=O)c2cc(-c3ccc4c(c3)OCO4)on2)cc(OC)c1OC	-3	4	-6	66*	60*	-47	25	42*	40*
CCCCc1ccc(NC(=O)C(=O)NCCN2CCN(Cc3ccc([N+](=O)[O-])cc3)CC2)cc1	-2	17	-2	51*	67*	37	59*	36	nt
Cc1ccc(S(=O)(=O)Nc2cccc3ncccc23)s1	-1	-156	-3	83*	101*	27	21	5	nt
O=C(CSc1nc(-c2ccco2)cc(C(F)(F)F)n1)Nc1ccc2c(c1)CCC2	2	8	1	61*	52*	6	24	61*	45*
COc1ccc(NC(=O)/C(Cl)=C(/Cl)S(=O)Cc2ccccc2)cn1 (configuration not stated)	-1	-131	2	95*	98*	121*	98*	99*	1
CCOC(=O)C1=C(C)NC(SC)=C(C#N)C1CC(C)C (configuration not stated)	0	-66	-2	57*	55*	13	17	62*	66*
O=C(Nc1ccc(Cn2cccn2)cc1)c1ccc(COc2ccc(Br)cc2)cc1	-4	-34	-2	-2	19	21	nt	nt	nt
